Reference: the RNAGym collection of RNA variant scans (doi:10.1126/science.aae0568)
Fewer inactive variants are shown than the library holds.

B1: tRNA (parent)
chain: GUUCCGUUGGCGUAAUGGUAACGCGUCUCCCUCCUAAGGAGAAGACUGCGGGUUCGAGUCCCGUACGGAACG

Variants of: B1
Assay: yeast fitness relative to wild type (ratio to wild type); higher = fitter; tRNA-Arg(CCU), competitive growth, 37 C, YPD
In short: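 Genotype frequency changes were the basis for Darwinian fitness relative to wild type. The frequencies came from 100-nucleotide paired-end sequencing of gene amplicons from the start population and each end population of pooled yeast strains with tRNA-Arg(CCU) gene variants at the native locus. Competition ran in YPD at 37°C for 24 hours in six replicates, genotypes needed ≥ 100 starting reads, and estimates < 0.5 were set to 0.5.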
Variant U32A A70G has a yeast fitness of 0.841.
C31U U35A A37G A40C U47C U64G showed a yeast fitness of 0.512.
C31U U59A G63A gave a yeast fitness of 0.683.
With U32A C46A G58A the yeast fitness was ≤ 0.5.
Variant C31U G48A A65G has a yeast fitness of 0.917.
With U32A U54C C55U the yeast fitness was ≤ 0.5.
For U32A A42U U54C, the yeast fitness was ≤ 0.5.
In the case of U32C A40U C60U G67C A70G, the yeast fitness is reported as ≤ 0.5.
C31U G41A showed a yeast fitness of 0.959.
U32C A40G A70C gave a yeast fitness of 0.634.
With U32A U53A the yeast fitness was ≤ 0.5.
With C31U U54G the yeast fitness was 0.535.
In the case of U32A A45U U54G, the yeast fitness is reported as ≤ 0.5.
With C31U G48A G56U A65G the yeast fitness was ≤ 0.5.
With U32C A36C G52C C66U the yeast fitness was ≤ 0.5.
C31U U47C gave a yeast fitness of 0.934.
In the case of C31U U32G, the yeast fitness is reported as 0.662.
C31U U32A gave a yeast fitness of 0.661.
U32A A43C C49A gave a yeast fitness of 0.542.
For C31U U32A U35C, the yeast fitness was 0.593.
For U32C A37C C49G A57G, the yeast fitness was ≤ 0.5.
C31U G44A C46U gave a yeast fitness of 0.629.
For U32C A37U G44A A70G, the yeast fitness was ≤ 0.5.
With U32A C34G G68A A69U A70U the yeast fitness was ≤ 0.5.
In the case of U32A C49G C55U, the yeast fitness is reported as ≤ 0.5.
U32C A43G G52A C61G gave a yeast fitness of 0.532.
With C31U C62U the yeast fitness was 0.907.
C31U C66U showed a yeast fitness of 1.03.
With U32C A37U G56C A57U the yeast fitness was ≤ 0.5.
For U32A G52A, the yeast fitness was ≤ 0.5.
In the case of C31U U47G G67C, the yeast fitness is reported as ≤ 0.5.
In the case of C31U G38A A40C G68C A70U, the yeast fitness is reported as ≤ 0.5.
With C31U U59A C60G the yeast fitness was 0.516.
In the case of U32C A42C, the yeast fitness is reported as 0.866.
For U32C A42G, the yeast fitness was 0.861.
In the case of U32C A42U G44C U54A, the yeast fitness is reported as ≤ 0.5.
In the case of C31U G41C A43C G48A C60G, the yeast fitness is reported as ≤ 0.5.
Work on U32C A40G yielded a yeast fitness of 0.66.
In the case of U32A G39A C49G, the yeast fitness is reported as ≤ 0.5.
Variant C31U U47G G58C C62U has a yeast fitness of 0.552.
For C31U G67A, the yeast fitness was 0.97.
C31U G67U gave a yeast fitness of 0.952.
For U32A C34U C55G C62U G68C, the yeast fitness was ≤ 0.5.
For C31U U32C G41C G68U, the yeast fitness was ≤ 0.5.
With U32C A42C G44A U53A the yeast fitness was ≤ 0.5.
In the case of U32C A40C G48C, the yeast fitness is reported as ≤ 0.5.
In the case of U32C A37U G48A G63C, the yeast fitness is reported as ≤ 0.5.
Work on U32A G38C yielded a yeast fitness of 0.652.
Work on U32A C62A yielded a yeast fitness of 0.549.
Work on U32A C62U yielded a yeast fitness of 0.645.
For C31U G44A A45U U47C, the yeast fitness was 0.607.
Work on U32C A43G yielded a yeast fitness of 0.998.
U32C A43U showed a yeast fitness of 0.921.
Variant U32A U47C has a yeast fitness of 0.826.
Variant C31U G38C G51A G56A has a yeast fitness of 0.543.
For U32A G39A U54A C66A, the yeast fitness was ≤ 0.5.
For U32A G48A, the yeast fitness was 0.673.
With U32A U53C A69C the yeast fitness was ≤ 0.5.
For U32A C60A, the yeast fitness was ≤ 0.5.
With C31U U54G C55U the yeast fitness was 0.566.
C31U U32G C33G gave a yeast fitness of 0.591.
With U32C A42U U64A A65G the yeast fitness was ≤ 0.5.
With U32C A42U G58C the yeast fitness was 0.623.
For U32A U59C A69C, the yeast fitness was ≤ 0.5.
With U32C A36U G38A G50A G67A the yeast fitness was ≤ 0.5.
For C31U G58A C66U, the yeast fitness was 0.73.
C31U G38A gave a yeast fitness of 0.81.
Variant C31U G50C has a yeast fitness of 0.955.
In the case of C31U C66U G67A, the yeast fitness is reported as 0.596.
U32A A36G gave a yeast fitness of 0.814.
For C31U G39A A57C, the yeast fitness was ≤ 0.5.
U32A G38A A57U gave a yeast fitness of 0.557.
In the case of U32A C66U, the yeast fitness is reported as 0.834.
In the case of U32A A36G G39C C62U, the yeast fitness is reported as ≤ 0.5.
For C31U U35C, the yeast fitness was 0.851.
For U32A A37G G48A C60G G68A, the yeast fitness was ≤ 0.5.
Variant U32A G58A A70C has a yeast fitness of 0.513.
In the case of C31U U35C U47A, the yeast fitness is reported as ≤ 0.5.
For C31U G44A A45U A57G, the yeast fitness was 0.537.
In the case of U32A A45C G48A, the yeast fitness is reported as 0.509.
For U32A C33A C46G, the yeast fitness was ≤ 0.5.
With U32A A43G U53A the yeast fitness was ≤ 0.5.
C31U G63A gave a yeast fitness of 1.14.
Work on U32A A40G G50A C61G yielded a yeast fitness of 0.787.
U32C A43G A70G showed a yeast fitness of 0.708.
Work on U32C A43U A70U yielded a yeast fitness of 0.735.
Variant U32C A37G has a yeast fitness of 0.819.
U32A G39A showed a yeast fitness of 0.792.
Variant U32A C49A has a yeast fitness of 0.582.
U32A C49U showed a yeast fitness of 0.78.
U32C A42U C62G gave a yeast fitness of 0.578.
Work on U32A C34A A65C yielded a yeast fitness of 0.523.
Work on U32A G67C yielded a yeast fitness of 0.732.
Work on U32A C46A A57G yielded a yeast fitness of 0.614.
U32A G50A showed a yeast fitness of 0.783.
With U32A A36C C60G the yeast fitness was ≤ 0.5.
Work on U32A C55A yielded a yeast fitness of 0.572.
For U32A G58C G63C, the yeast fitness was ≤ 0.5.
In the case of U32A G41C C49G C55U, the yeast fitness is reported as ≤ 0.5.
With U32A C46A U53A the yeast fitness was ≤ 0.5.
Variant U32A U59G has a yeast fitness of 0.831.
In the case of U32A A36G G39C G50A U64C, the yeast fitness is reported as ≤ 0.5.
Variant C31U G48A C61G C62A has a yeast fitness of 0.602.
For U32A U35A A42U, the yeast fitness was ≤ 0.5.
For C31U G52C A57C, the yeast fitness was ≤ 0.5.
With U32A A42G the yeast fitness was 0.655.
Variant U32A G56C A69U has a yeast fitness of 0.53.
With U32A G56C the yeast fitness was 0.594.
With C31U G44C A69C the yeast fitness was 0.585.
Variant C31U G44C A69U has a yeast fitness of 0.634.
Work on U32A C61G yielded a yeast fitness of 0.526.
With U32A C61U the yeast fitness was 0.855.
Variant U32A U35A has a yeast fitness of 0.619.
Work on C31U G68U A69U yielded a yeast fitness of 0.615.
For U32A C33G C66U A69U, the yeast fitness was ≤ 0.5.
Work on C31U G58A yielded a yeast fitness of 0.965.
U32A A40C A69C showed a yeast fitness of 0.562.
Work on U32C A40U U59C yielded a yeast fitness of 0.718.
For U32A G41A C61A, the yeast fitness was ≤ 0.5.
U32A G58A gave a yeast fitness of 0.781.
Work on U32A A37C C55G yielded a yeast fitness of 0.503.
For U32C A37U G48A, the yeast fitness was 0.537.
For U32A G50A A69U, the yeast fitness was 0.527.
With U32A C33A A43U C62U the yeast fitness was ≤ 0.5.
With U32A C34G the yeast fitness was ≤ 0.5.
U32A C33U A40C gave a yeast fitness of 0.661.
For U32A U35G A36U G38A U47C, the yeast fitness was ≤ 0.5.
With C31U U64G the yeast fitness was 0.775.
C31U U64C showed a yeast fitness of 0.817.
With U32C A43C C55A A57C the yeast fitness was ≤ 0.5.
In the case of U32A A37U A45C, the yeast fitness is reported as ≤ 0.5.
C31U G63A A69C showed a yeast fitness of 0.748.
For U32A C33A A43U C55U, the yeast fitness was ≤ 0.5.
Work on U32A C61G G68C yielded a yeast fitness of 0.601.
For C31U G44C, the yeast fitness was 0.826.
In the case of C31U G58A U59A, the yeast fitness is reported as 0.672.
For U32A C33G C46U, the yeast fitness was ≤ 0.5.
With U32C A40U A70U the yeast fitness was 0.784.
In the case of U32C A40C G51A C61U A69C, the yeast fitness is reported as ≤ 0.5.
In the case of U32C A42C G44C A69C, the yeast fitness is reported as ≤ 0.5.
In the case of U32A U64A A65U, the yeast fitness is reported as 0.961.
For U32A C49A U53C C66G, the yeast fitness was ≤ 0.5.
Work on C31U G52C yielded a yeast fitness of 0.661.
For C31U U32A C61U, the yeast fitness was 0.627.
U32C A42C G44C G52C gave a yeast fitness of 0.548.
U32A G56A A69U gave a yeast fitness of 0.554.
With U32A C46U the yeast fitness was 0.623.
U32A C46A gave a yeast fitness of 0.683.
For C31U U32C C34U A57C, the yeast fitness was ≤ 0.5.
Variant C31U G68U has a yeast fitness of 0.846.
For C31U G58A A65G, the yeast fitness was 0.73.
For C31U U47A C61U A70C, the yeast fitness was ≤ 0.5.
U32C A40U C46A A65U gave a yeast fitness of 0.589.
With U32A A42C A57G A70C the yeast fitness was ≤ 0.5.
In the case of U32A A43G, the yeast fitness is reported as 0.666.
With U32A A43U the yeast fitness was 0.879.
In the case of C31U U35C A40G, the yeast fitness is reported as ≤ 0.5.
Work on C31U C66U A69U yielded a yeast fitness of 0.807.
With C31U U32A U35C A65G the yeast fitness was ≤ 0.5.
In the case of U32A C61G A70U, the yeast fitness is reported as ≤ 0.5.
With U32C A40G G48C A69U A70U the yeast fitness was ≤ 0.5.
Work on C31U G48C A69C yielded a yeast fitness of 0.67.
In the case of U32A A43G U53A G68A, the yeast fitness is reported as ≤ 0.5.
U32A A42U C61G C62U gave a yeast fitness of 0.661.
With C31U U53C C62G the yeast fitness was 0.625.
In the case of U32A C46A A65G C66A G68C, the yeast fitness is reported as ≤ 0.5.
For U32A A65G, the yeast fitness was 0.719.
